ChEMBL document CHEMBL2086284, “(Z)-1-aryl-3-arylamino-2-propen-1-ones, highly active stimulators of tubulin polymerization: synthesis, structure-activity relationship (SAR), tubulin polymerization, and cell growth inhibition studies” (J Med Chem, 2012)

Experiments:
K562 = assay: Cytotoxicity against human K562 cells after 96 hrs by trypan blue exclusion assay; format: functional, cell-based; settings: K562, 96 h
Summary of the method: (§1)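 Cells grown in DMEM or RPMI with 10% FBS and penicillin-streptomycin. Seeded at 1.0 × 10^5 cells/mL/well in 6-well dishes; compounds were added 24 h later at various concentrations. Viable cells were counted by trypan blue exclusion from duplicate wells after 96 h of treatment, giving a dose-response endpoint.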

DU-145 = assay: Cytotoxicity against androgen receptor-deficient human DU145 cells after 96 hrs by trypan blue exclusion assay; format: functional, cell-based; settings: DU-145, 96 h; summary of the method: as §1

| Structure (SMILES) | IC50 (K562) [nM] | IC50 (DU-145) [nM] |
| --- | --- | --- |
| COc1cc(C(=O)/C=C\Nc2cccc3[nH]ncc23)cc(OC)c1OC | 2500 | 750 |
| COc1ccc(N/C=C\C(=O)c2cc(OC)c(OC)c(OC)c2Cl)cc1O | 250 | 200 |
| COc1cc(N/C=C\C(=O)c2cc(OC)c(OC)c(OC)c2)cc(OC)c1OC | 25000 | 40000 |
| COc1ccc(C(=O)/C=C\Nc2cc(OC)c(OC)c(OC)c2)cc1 | 75000 | 50000 |
| COc1cc(OC)c(N/C=C\C(=O)c2cc(OC)c(OC)c(OC)c2)c(OC)c1 | 50000 | 75000 |
| COc1ccc(N/C=C\C(=O)c2c(OC)cc(OC)cc2OC)cc1 | 75000 | 75000 |
| COc1cc(C(=O)/C=C\Nc2cnc3ccccc3c2)cc(OC)c1OC | 750 | 500 |
| COc1ccc(N/C=C\C(=O)c2cc(OC)c(OC)c(OC)c2)cc1Cl | 250 | 200 |
| COc1ccc(N/C=C\C(=O)c2cc(OC)c(OC)c(OC)c2)cc1F | 250 | 250 |
| COc1ccc(N/C=C\C(=O)c2cc(OC)c(OC)c(OC)c2)cc1 | 500 | 500 |
| COc1cc(C(=O)/C=C\Nc2ccc(OC(F)(F)F)cc2)cc(OC)c1OC | 20000 | 3000 |
| COc1cc(C(=O)/C=C\Nc2ccc(C(F)(F)F)cc2)cc(OC)c1OC | 500 | 500 |
| COc1cc(OC)c(C(=O)/C=C\Nc2ccccc2O)c(OC)c1 | 75000 | 25000 |
| COc1cc(C(=O)/C=C\Nc2ccccc2O)cc(OC)c1OC | 500 | 250 |
| COc1cc(OC)c(N/C=C\C(=O)c2c(OC)cc(OC)cc2OC)c(OC)c1 | 50000 | 75000 |
| COc1cc(C(=O)/C=C\Nc2ccc3cc[nH]c3c2)cc(OC)c1OC | 200 | 100 |
| COc1cc(C(=O)/C=C\Nc2ccc(Cl)cc2)cc(OC)c1OC | 250 | 500 |
| COc1ccc(N/C=C\C(=O)c2c(OC)cc(OC)cc2OC)c(OC)c1 | 75000 | 75000 |
